Experiments:
[1] = tested on: K562; test: Growth inhibition of human K562 cells after 48 hrs by SRB assay; format: functional; details: K562, 48 h
In short: (§1)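 NCI 60-panel five-dose assay at 0.01, 0.1, 1, 10 and 100 μM. Cells in RPMI 1640 with 5% FBS and 2 mM L-glutamine, preincubated 24 h, with time-zero plates TCA-fixed. Drug exposure 48 h at 37 °C. Read by SRB staining at 515 nm. GI50 is the concentration where [(Ti−Tz)/(C−Tz)]×100 = 50, taken from log concentration versus % growth curves.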

[2] = Growth inhibition of human […] cells after 48 hrs by SRB assay; format: functional; in short: as §1
[3] = tested on: A549; test: Growth inhibition of human A549 cells after 48 hrs by SRB assay; format: functional; details: A549, 48 h; in short: as §1
[4] = tested on: EKVX; test: Growth inhibition of human EKVX cells after 48 hrs by SRB assay; format: functional; in short: as §1
[5] = tested on: HOP-62; test: Growth inhibition of human HOP62 cells after 48 hrs by SRB assay; format: functional; details: HOP-62, 48 h; in short: as §1
[6] = tested on: NCI-H226; test: Growth inhibition of human NCI-H226 cells after 48 hrs by SRB assay; format: functional; details: NCI-H226, 48 h; in short: as §1
[7] = tested on: NCI-H460; test: Growth inhibition of human NCI-H460 cells after 48 hrs by SRB assay; format: functional; details: NCI-H460, 48 h; in short: as §1
[8] = tested on: HCC 2998; test: Growth inhibition of human HCC2998 cells after 48 hrs by SRB assay; format: functional; details: HCC 2998, 48 h; in short: as §1
[9] = tested on: HCT-116; test: Growth inhibition of human HCT116 cells after 48 hrs by SRB assay; format: functional; details: HCT-116, 48 h; in short: as §1
[10] = tested on: SF-295; test: Growth inhibition of human SF295 cells after 48 hrs by SRB assay; format: functional; details: SF-295, 48 h; in short: as §1
[11] = tested on: SF-539; test: Growth inhibition of human SF539 cells after 48 hrs by SRB assay; format: functional; details: SF-539, 48 h
In short: (§2)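 NCI-60 panel cells grown in RPMI 1640 with 5% FBS and 2 mM L-glutamine, then seeded at 5000–40,000 cells/well by doubling time and preincubated for 24 h. Compound in DMSO was tested either at 10^-5 M alone or at 0.01–100 μM in five doses, for 48 h at 37 °C. Cells were fixed with cold TCA (10% final), stained with SRB, and read at 515 nm. GI50 was taken from % growth relative to time-zero and control wells.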

[12] = tested on: SNB-19; test: Growth inhibition of human SNB19 cells after 48 hrs by SRB assay; format: functional; details: SNB-19, 48 h; in short: as §2
[13] = tested on: M14; test: Growth inhibition of human M14 cells after 48 hrs by SRB assay; format: functional; details: M14, 48 h; in short: as §1
[14] = tested on: UACC-62; test: Growth inhibition of human UACC62 cells after 48 hrs by SRB assay; format: functional; details: UACC-62, 48 h; in short: as §2
[15] = tested on: OVCAR-4; test: Growth inhibition of human OVCAR4 cells after 48 hrs by SRB assay; format: functional; details: OVCAR-4, 48 h; in short: as §1
[16] = tested on: OVCAR-5; test: Growth inhibition of human OVCAR5 cells after 48 hrs by SRB assay; format: functional; details: OVCAR-5, 48 h; in short: as §1
[17] = tested on: SN12C; test: Growth inhibition of human SN12C cells after 48 hrs by SRB assay; format: functional; in short: as §2
[18] = tested on: DU-145; test: Growth inhibition of human DU145 cells after 48 hrs by SRB assay; format: functional; details: DU-145, 48 h; in short: as §1
[19] = tested on: T47D; test: Growth inhibition of human T47D cells after 48 hrs by SRB assay; format: functional; in short: as §2
[20] = tested on: NCI-H23; test: Cytotoxicity against human NCI-H23 cells after 48 hrs by SRB assay; format: cell-based; details: nci-h23, 48 h
In short: (§3)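 NCI-60 five-dose screen in RPMI 1640 with 5% FBS and 2 mM L-glutamine; 5000–40,000 cells/well, 24 h pre-incubation. DMSO stocks diluted to 0.01, 0.1, 1, 10 and 100 μM final; 48 h at 37 °C, 5% CO2. Fixed with TCA (10% final adherent, 16% suspension), stained with 0.4% SRB, A515. GI50, TGI and LC50 taken from time-zero, control and test absorbances.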

[21] = tested on: HT-29; test: Cytotoxicity against human HT-29 cells after 48 hrs by SRB assay; format: cell-based; details: ht-29, 48 h; in short: as §3
[22] = tested on: KM12; test: Cytotoxicity against human KM12 cells after 48 hrs by SRB assay; format: cell-based; details: km12, 48 h; in short: as §3
[23] = tested on: SF-539; test: Cytotoxicity against human SF539 cells after 48 hrs by SRB assay; format: cell-based; details: sf-539, 48 h; in short: as §3
[24] = tested on: SNB-19; test: Cytotoxicity against human SNB19 cells after 48 hrs by SRB assay; format: cell-based; details: snb-19, 48 h
In short: (§4)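 NCI-60 five-dose screen. Cells grown in RPMI 1640 with 5% FBS and 2 mM L-glutamine and pre-incubated 24 h; a time-zero plate is TCA-fixed. Drug added at 0.01, 0.1, 1, 10 and 100 µM (DMSO stock) for 48 h at 37 °C, 5% CO2. Fixed with cold TCA (10% final for adherent, 16% for suspension cells), stained with 0.4% SRB, A515. GI50, TGI and LC50 taken from dose-response curves.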

[25] = tested on: MDA-MB-435; test: Cytotoxicity against human MDA-MB-435 cells after 48 hrs by SRB assay; format: cell-based; details: mda-mb-435, 48 h; in short: as §3
[26] = tested on: UACC-62; test: Cytotoxicity against human UACC62 cells after 48 hrs by SRB assay; format: cell-based; details: uacc-62, 48 h; in short: as §4
[27] = tested on: OVCAR-4; test: Cytotoxicity against human OVCAR4 cells after 48 hrs by SRB assay; format: cell-based; details: ovcar-4, 48 h; in short: as §3
[28] = tested on: 786-0; test: Cytotoxicity against human 786-0 cells after 48 hrs by SRB assay; format: cell-based; details: 786-0, 48 h; in short: as §3
[29] = tested on: CAKI-1; test: Cytotoxicity against human Caki1 cells after 48 hrs by SRB assay; format: cell-based; details: caki-1, 48 h; in short: as §3
[30] = tested on: RXF 393; test: Cytotoxicity against human RXF393 cells after 48 hrs by SRB assay; format: cell-based; details: rxf 393, 48 h; in short: as §3
[31] = tested on: TK-10; test: Cytotoxicity against human TK10 cells after 48 hrs by SRB assay; format: cell-based; details: tk-10, 48 h; in short: as §4
[32] = tested on: UO-31; test: Cytotoxicity against human UO31 cells after 48 hrs by SRB assay; format: cell-based; details: uo-31, 48 h; in short: as §4
[33] = tested on: DU-145; test: Cytotoxicity against human DU145 cells after 48 hrs by SRB assay; format: cell-based; details: du-145, 48 h; in short: as §3
[34] = Cytotoxicity against human Hs 578T cells after 48 hrs by SRB assay; format: cell-based; in short: as §3
[35] = tested on: MDA-MB-468; test: Cytotoxicity against human MDA-MB-468 cells after 48 hrs by SRB assay; format: cell-based; details: mda-mb-468, 48 h; in short: as §3

`O=c1c2ccccc2nc(-c2ccco2)n1/N=C/c1ccccc1Cl` showed a GI50 [1] greater than 100 µM, a TGI [1] greater than 100 µM and a GI50 [2] greater than 100 µM. The TGI [2] was greater than 100 µM, the GI50 [3] was 4.78 µM and the TGI [3] was greater than 100 µM. For the same compound, the GI50 [4] was 7.23 µM, the TGI [4] was greater than 100 µM and the GI50 [5] was 3.56 µM. The TGI [5] was 13.7 µM, the GI50 [6] was 4.12 µM and the TGI [6] was greater than 100 µM. The GI50 [7] was 3.45 µM, the TGI [7] was 8.41 µM and the GI50 [8] was 5.68 µM. It also gave a TGI [8] greater than 100 µM, a GI50 [9] of 3.32 µM and a TGI [9] of 23.6 µM. For the same compound, the GI50 [10] was 3.26 µM, the TGI [10] was greater than 100 µM and the GI50 [11] was 3.28 µM. For the same compound, the TGI [11] was 21.2 µM, the GI50 [12] was 6.34 µM and the TGI [12] was 12.8 µM. It also gave a GI50 [13] of 10.8 µM, a TGI [13] greater than 100 µM and a GI50 [14] of 6.38 µM. For the same compound, the TGI [14] was greater than 100 µM, the GI50 [15] was 1.82 µM and the TGI [15] was 6.48 µM. It also gave a GI50 [16] of 5.12 µM, a TGI [16] greater than 100 µM and a GI50 [17] of 4.89 µM. For the same compound, the TGI [17] was greater than 100 µM, the GI50 [18] was 4.38 µM and the TGI [18] was greater than 100 µM. It also gave a GI50 [19] of 6.89 µM, a TGI [19] greater than 100 µM and an LC50 [20] greater than 100 µM. The LC50 [21] was greater than 100 µM, the LC50 [22] was greater than 100 µM and the LC50 [23] was greater than 100 µM. For the same compound, the LC50 [24] was greater than 100 µM, the LC50 [25] was greater than 100 µM and the LC50 [26] was greater than 100 µM. It also gave an LC50 [27] greater than 100 µM, an LC50 [28] greater than 100 µM and an LC50 [29] greater than 100 µM. It also gave an LC50 [30] greater than 100 µM, an LC50 [31] greater than 100 µM and an LC50 [32] greater than 100 µM. The LC50 [33] was greater than 100 µM, the LC50 [34] was greater than 100 µM and the LC50 [35] was greater than 100 µM.

From ChEMBL document CHEMBL1781959, “Synthesis and in vitro antitumor activity of substituted quinazoline and quinoxaline derivatives: search for anticancer agent” (Eur J Med Chem, 2011)
